Laboratory results taken from PubChem BioAssay.
Values without a mark were called inactive. Inconclusive results are not listed. Activity calls are given as the source filed them.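 The calls were made as follows, unless noted: active = inhibition over a set limit, the all-compound mean plus 3 SD, in both replicate runs; inconclusive = over that limit in just one replicate run; inactive = at or under that limit in both runs.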

Tests used:
[1] = S. cerevisiae growth inhibition in permissive medium (OD615), pilot counter-assay for S. cerevisiae lifespan shortening project, permissive growth control (AID 705;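 active = growth inhibition above 25% in both replicates, a cutoff set 3 SD above the mean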); conditions: OD615, 24 h, at 10 µM, active compounds read high
How it was run: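 System: Engineered DeaD yeast | Buffer or medium: SC raffinose/galactose permissive medium | Incubation: Cells pre-grown 4 h, then 24 h compound exposure, 30 °C humidified | Measured by: Absorbance (optical density) at 615 nm | Read-out: Reduction in yeast growth (OD615)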

[2] = S. cerevisiae growth inhibition in restrictive medium, OD615, pilot screen, restrictive growth control, yeast lifespan reduction project (AID 706;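 active = growth inhibition above a set limit, 3 SD over mean compound inhibition, in both replicates, cut at about 43% in these data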;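 also: modified DeaD lifespan yeast strain shifted to restrictive glucose medium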); conditions: OD615, 48 h, at 10 µM, active compounds read high
How it was run: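 Material: modified S. cerevisiae; Medium: glucose-based CSMM-D restrictive medium; Compound dosing: one concentration, 10 µM final, 0.25% DMSO; Incubation: 48 h compound exposure at 30 °C; Measured by: OD615.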

[3] = doxorubicin toxicity protection in MRP-1 cells – H69AR cells, CellTiter-Glo, duplicate, MRP-1 activator project, pilot screen (AID 807;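 active = viability increase at or above a cutoff of the median across tested compounds plus 3 SD, cut at about 8.5% in these data, passing the limit was not always enough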;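 also: compound pretreatment 18-22 h then 72 h combined with doxorubicin; 0% = doxorubicin alone and 100% = vehicle without doxorubicin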); conditions: H69AR viability with doxorubicin, CellTiter-Glo luminescence; at 10 µM; active compounds read high
[4] = viability of HCT116 without oncogenic beta-catenin – human colon tumor cells, pilot screen (AID 823;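 active = cell viability at or below a set limit in both duplicate runs, the limit being the all-compound median minus 4 SD, cut at about 23% in these data, passing the limit was not always enough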;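 also: 0% = wells killed by 20 µM Hyamine and 100% = untreated DMSO cell wells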); conditions: HCT116 beta-catenin knockout viability, CellTiter-Glo, 60 h; at 10 µM; active compounds read low
[5] = viability of PTEN-null HCT116 cells – cell-based, HCT116 clonal line, CellTiter-Glo, pilot screen (AID 824;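 active = viability at or below 27.92% in each of two runs, the all-compound median minus 4 SD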;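 also: 0% = 20 µM Hyamine control and 100% = vehicle cell control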); conditions: HCT116 PTEN-deleted viability, 60 h, at 10 µM, active compounds read low
[6] = RAM pathway blockade in budding yeast – dse1pr::URA3 reporter, 5-FOA selection, pilot screen (AID 869);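 also: 0% = DMSO wells with no growth and 100% = 10 µM 1-NA-PP1 with full growth; RAM network block rescues cells from 5-FOA so hits raise OD615 growth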; conditions: S. cerevisiae dse1pr::URA3 5-FOA growth, OD615, 2 d; at 10 µM; active compounds read high; strain carries analog-sensitive mutant Cbk1 kinase
[7] = RAM signaling pathway blockade in yeast – S. cerevisiae, Pdr1DBD-CYC8 efflux-inhibited sensitized strain, primary screen (AID 1298;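 active = RAM network inhibition above 8.4% in each of two replicates, 3 SD over the compound average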;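 also: 0% = DMSO untreated cells without growth and 100% = 10 µM 1-NA-PP1 full growth; higher means more yeast growth rescued from 5-FOA killing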); conditions: S. cerevisiae cbk1-as DSE1-URA3 strain, 5-FOA growth OD615, 2 d; at 50 µM; active compounds read high

Compound | growth inhibition [1] [%] | growth inhibition [2] [%] | viability increase [3] [%] | viability [4] | viability [5] | inhibition [6] [%] | RAM network inhibition [7] [%]
N=c1c2c(n(Cc3ccc(F)cc3)c3c1CCC3)CCC2 | -12.2 | -14.7 | -0.55 | 34.5% | 38.9% | 0.8 | 0.77
CCN1CCN(CCCNC(=O)c2ccc3c(c2)NC(=O)c2ccccc2S3)CC1 | -15.9 | -14.5 | -2.37 | 90.6% | 95.4% | 0.905 | 5.84
NC(=O)COc1ccc(=O)n(-c2ccccc2)n1 | 2.42 | 4.29 | 0.84 | 107% | 105% | 1.23 | 1.14
CC(=O)c1cc(Cc2csc(C(C)=O)c2)cs1 | -9.93 | -5.34 | -2.14 | 100% | 100% | 1.38 | 3.88
Clc1ccccc1-c1ccc(/C=N/n2cnnc2)o1 | -1.67 | 11.9 | -1.41 | 102% | 95.1% | 1.61 | 4.98
Cc1cccn2c(=O)c(C=NCc3ccco3)c(Nc3ccc(Cl)cc3)nc12 | -14.3 | -2.91 | -6.81 | 79.7% | 76.1% | 1.09 | 1.21
COC(=O)CN1C(=O)COc2ccc(Cl)cc21 | 4.22 | -4.81 | -0.89 | 104% | 94% | 0.605 | 2.29
CCOc1ccc(Nc2cc(C)nc3nc(C)nn23)cc1 | -10.9 | 5.96 | -3.11 | 110% | 93.9% | 0.67 | 2.62
COc1ccccc1S(=O)Cc1ccc(C(=O)NC2CCCC2)o1 (centres undefined) | 4.5 | 4.6 | -2.33 | 107% | 101% | 0.395 | 3.24
CCNC(=O)CN(Cc1ccccc1)S(=O)(=O)c1ccccc1 | -5.21 | 13.1 | 0.61 | 89.3% | 104% | 0.615 | 1.94
Cc1cccc(Nc2ncnc3nc[nH]c23)c1C | -10.5 | -8.69 | -1.75 | 103% | 103% | 2.98 | 4.52
CCOC(=O)C1=C(C)Nc2nc(C)nn2C1c1ccc(OCC)c(OC)c1 (centres undefined) | -8.05 | -3.29 | -4.07 | 101% | 99% | 1.44 | 0.63
O=C(Nc1cccnc1)C(Cc1ccccc1)n1cccc1 (centres undefined) | -15.5 | -13.4 | -4.93 | 102% | 91.8% | 0.44 | 4.6
CN(c1nnc(N)s1)C1CCCCC1 | 1.35 | 14 | -1.87 | 104% | 98.7% | 2.38 | 3.49
COCCNC(=O)CS(=O)Cc1nc(-c2ccc(OC)cc2)oc1C (centres undefined) | -9.42 | -4.61 | 0.42 | 103% | 95.2% | 1.11 | 0.85
O=C(Cn1cc2c(n1)CCCCC2)NCc1cccs1 | 0.86 | 0.58 | -1.84 | 100% | 87.7% | 0.935 | 1.69
CCOc1nonc1C(=N)/C(C(C)=O)=C(\C)O | -12.6 | -12.1 | -1.06 | 104% | 98% | 1.42 | -0.48
O=C(Nc1ccc(SC(F)F)cc1)C1=COCCO1 | -0.035 | 10.5 | 2.59 | 93.8% | 90.1% | 1.4 | 5.17
CCN1CCN(C(=O)c2cc3c(=O)oc4ccc(C)cc4c3s2)CC1 | -12.6 | -16.2 | -2.18 | 102% | 93.7% | 0.905 | 1.3

Compound | growth inhibition [1] [%] | growth inhibition [2] [%] | viability increase [3] [%] | viability [4] | viability [5] | inhibition [6] [%] | RAM network inhibition [7] [%]
Cc1cccc(-n2c(CNC(=O)c3ccccc3)nnc2SCC(=O)Nc2nccs2)c1 | 4.21 | 15.6 | -3.48 | 112% | 103% | 1.17 | 5.7
CCCOc1ccc(C2c3c(oc4cc(C)c(C)cc4c3=O)C(=O)N2CCCN(C)C)cc1 (centres undefined) | -3.96 | -1.01 | 0.77 | 104% | 109% | 0.185 | -0.1
CCCCC(=O)OCCNC(=O)c1cc2ccccc2oc1=O | -3.98 | -0.93 | -2.04 | 92.3% | 95.2% | 2.96 | 2.46
COC(=O)C1=C(C)N(C)C(C)=C(C(=O)OC)C1c1ccsc1 | -6.88 | -6.81 | -2.96 | 91.4% | 87.8% | 1.99 | 2.51
CCc1ccc(NC(=O)c2ccc3c(c2)C(=O)N(Cc2ccco2)C3=O)cc1 | -3.35 | 7.26 | -2.41 | 93.6% | 89.6% | 0.185 | 1.5
Cc1ccc(S(=O)(=O)CNC(=O)c2ccccc2)cc1 | -4.27 | 3.26 | 1.64 | 97.8% | 96.8% | 1.57 | 0.51
CCOC(=O)C1CCCN(C(=O)c2cn(CC)c3ccc(S(=O)(=O)N(C)C)cc3c2=O)C1 (centres undefined) | -5.92 | -15.5 | -0.67 | 108% | 102% | 0.85 | 0.1
O=C(NC(C(=O)c1ccccc1)N1CCCCC1)c1ccccc1 (centres undefined) | -8.09 | -3.47 | -2.31 | 91.2% | 98% | -0.65 | 1.67
CN1C(=O)C(O)(CC(=O)c2cccnc2)c2ccccc21 (centres undefined) | -7.06 | -7.81 | -4.86 | 83% | 85% | 2.05 | 1.88
C=CCSc1nc2c(cnn2-c2ccc(C)c(C)c2)c(=O)[nH]1 | -6.23 | -5.07 | -1.43 | 93.3% | 93.1% | 4.19 | 0.11
CCCCCn1c(SCCOCC)nc2c1c(=O)[nH]c(=O)n2C | -10.1 | -15.6 | -0.61 | 96.2% | 97.2% | 1.75 | 4.65
CCCCCn1c(N2CCC(Cc3ccccc3)CC2)nc2c1c(=O)[nH]c(=O)n2C | -14.9 | -29.9 | -8.6 | 15.1% (active) | 12.8% (active) | 1.22 | 7.3
FC(F)(F)c1nnc2ccc(-n3ccnc3)nn12 | -9.92 | -28.6 | -1.45 | 103% | 88.4% | 0.61 | 3.79
CCOC(=O)c1ccc(NC(=O)CSc2nc3c(c(=O)n2-c2ccccc2OC)SCC3)cc1 | -1.49 | -14.6 | -2.33 | 85.7% | 81.4% | 1.34 | 3.9
COc1cc(C(=O)N2CCN(C(=O)C(Cc3cc(C)ccc3C)NC(C)=O)CC2)cc(OC)c1OC (centres undefined) | -24.3 | -16.3 | -2.13 | 97.7% | 88.2% | 1.05 | 1.42
CCCCCC(C)n1[nH]c(=O)c2c(C)cc(C)nc21 (centres undefined) | -6.7 | 17.6 | -3.27 | 97.6% | 96.2% | 0.47 | 0.57
O=C(c1ccccc1S(=O)(=O)NCc1ccccc1)N1CCCC1 | -12 | -20.3 | -0.09 | 110% | 98% | 1.66 | 3.93
CCOC(=O)C1CCN(c2c(N3CCN(Cc4ccccc4)CC3)c(=O)c2=O)CC1 | -4.1 | -4.49 | -0.78 | 90.5% | 86.3% | 1.52 | 6.15
